One assay concerns the target T1, Acid ceramidase (Homo sapiens, UniProt Q13510).
T1 sequence (Q13510 whole entry): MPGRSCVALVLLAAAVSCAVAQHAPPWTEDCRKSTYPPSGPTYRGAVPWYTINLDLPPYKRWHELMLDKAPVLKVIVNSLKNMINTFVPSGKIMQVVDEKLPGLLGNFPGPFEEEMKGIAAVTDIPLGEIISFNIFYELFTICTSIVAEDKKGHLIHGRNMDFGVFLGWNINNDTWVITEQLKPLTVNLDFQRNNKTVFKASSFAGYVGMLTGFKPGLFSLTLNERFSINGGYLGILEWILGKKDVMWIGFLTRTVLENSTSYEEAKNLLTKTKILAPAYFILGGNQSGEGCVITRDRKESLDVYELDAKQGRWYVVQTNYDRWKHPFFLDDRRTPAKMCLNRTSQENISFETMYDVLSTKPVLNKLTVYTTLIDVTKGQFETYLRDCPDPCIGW
Briefly: (§1) Inhibition of human ASAH1 stably over expressed in human intact A-375 cells using RBM14C12 fluorogenic substrate measured at pH 4.5 by fluorescence spectrophotometry. In kind it is cell-based. The essentials: (§2)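 A375 cells with doxycycline-inducible AC, induced with 1 μg/mL doxycycline for 24 h. Intact cells (2x10^4/well) given RBM14C12 (10 μM) plus compounds in a range of concentrations in DMEM 10% FBS for 3 h at 37 °C. NaIO4 oxidation at pH 10.6, fluorescence at 355/460 nm, normalized to SRB protein. Three experiments in triplicate.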

Assay [1] concerns the target Neutral ceramidase (Mus musculus) (UniProt Q9JHE3). Nature of the assay: Inhibition of ASAH2 in wild type mouse intact embryonic fibroblast using RBM14C16 fluorogenic substrate measured at pH 7.5 incubated for 3 hrs by fluorescence spectrophotometry. The following applies: MEF. The essentials:
(§3)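 Intact MEF (ASAH2-null or wild type) seeded at 2x10^4 cells/well 24 h before the assay. Then given RBM14C16 (10 μM) plus a range of compound concentrations, added together, in DMEM 10% FBS for 3 h at 37 °C. Stopped with MeOH, oxidized with NaIO4 at pH 10.6, umbelliferone fluorescence read at 355/460 nm. Normalized to SRB protein; three experiments in triplicate.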

Assay [2] concerns the target T2, Alkaline ceramidase 3 (Mus musculus) (UniProt Q9D099).
T2 sequence (whole entry): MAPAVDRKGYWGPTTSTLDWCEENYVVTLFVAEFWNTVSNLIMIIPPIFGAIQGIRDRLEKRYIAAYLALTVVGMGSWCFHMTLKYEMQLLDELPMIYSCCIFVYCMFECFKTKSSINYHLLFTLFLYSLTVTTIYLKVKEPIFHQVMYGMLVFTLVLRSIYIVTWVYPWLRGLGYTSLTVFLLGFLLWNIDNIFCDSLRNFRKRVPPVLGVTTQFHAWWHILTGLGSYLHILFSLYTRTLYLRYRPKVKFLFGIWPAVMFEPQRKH
Nature of the assay: Inhibition of ACER3 in ASAH2-null intact mouse embryonic fibroblast cell assessed as reduction in glucosylceramide level incubated for 3 hrs by LC-MS analysis. The note with it: MEF. The essentials:
(§4)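 ASAH2-null MEF seeded at 0.2x10^6 cells/mL, grown 24 h, then given 50 μM compound or vehicle in DMEM 10% FBS for 3 h. Cells washed with PBS, lipids extracted and quantified by LC/MS. Mean ± SD from two experiments with triplicates; unpaired two-tailed t-test versus vehicle.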

Assay [3] addresses T2, Alkaline ceramidase 3 (Mus musculus). Nature of the assay: Inhibition of ACER3 in ASAH2-null mouse embryonic fibroblast lysate using RBM14C16 fluorogenic substrate measured at pH 9 in presence of Ca2+ by fluorescence spectrophotometry. The following applies: MEF, time 3.0 hrs. Format: subcellular. The gist of the method: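 Lysate of ASAH2-null MEF (25 μg protein) in 50 mM HEPES, 1 mM CaCl2, pH 9, incubated 3 h at 37 °C with RBM14C16 and test compound. Stopped with MeOH, then NaIO4 in glycine-NaOH pH 10.6, 1 h at 37 °C in dark. Fluorescence read at ex 355/em 460 nm against enzyme-free blanks. Triplicates.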

For assay [4] the target is unchanged. Nature of the assay: Inhibition of ACER3 in ASAH2-null mouse intact embryonic fibroblast using RBM14C16 fluorogenic substrate measured at pH 9 for 3 hrs by fluorescence spectrophotometry. The note with it: MEF. The gist of the method:
as §3

The target is the same in assay [5]. Briefly: Inhibition of ACER3 in ASAH2-null intact mouse embryonic fibroblast cell assessed as reduction in sphingosine level incubated for 3 hrs by LC-MS analysis. The following applies: MEF. The essentials: as §4
The target of assay [6] is T3, Acid ceramidase (Homo sapiens) (UniProt Q13510).
T3 sequence (whole entry): T1 sequence (Q13510 whole entry)
Briefly: Inhibition of human ASAH1 stably over expressed in human A-375 cell lysate using RBM14C12 fluorogenic substrate measured at 1:1 compound to substrate molar ratio at pH 4.5 by fluorescence spectrophotometry. Format: subcellular.

The target in another assay is T4, Alkaline ceramidase 3 (Mus musculus, UniProt Q9D099).
T4 sequence (Q9D099 whole entry): T2 sequence (whole entry)
Briefly: Non-competitive inhibition of ACER3 in ASAH2-null mouse embryonic fibroblast lysate using RBM14C16 as substrate. Format: subcellular. The gist of the method: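 Kinetics used ASAH2-null MEF lysate (25 μg) in 50 mM HEPES, 1 mM CaCl2, pH 9. RBM14C16 at 5, 10, 20 and 40 μM, with varied inhibitor amounts. Ki taken from the slopes of double-reciprocal regression lines at each inhibitor concentration. Four experiments in triplicate.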

In assay [7] the target is T2, Alkaline ceramidase 3 (Mus musculus). Briefly: Inhibition of ACER3 in ASAH2-null intact mouse embryonic fibroblast cell assessed as increase in total […] incubated for 3 hrs by LC-MS analysis. The following applies: MEF. The gist of the method:
as §4

For assay [8] the target is unchanged. Nature of the assay: Inhibition of ACER3 in ASAH2-null intact mouse embryonic fibroblast cell assessed as reduction in sphingomyelin level incubated for 3 hrs by LC-MS analysis. The following applies: MEF. The essentials: as §4
For assay [9], the target named is T3, Acid ceramidase (Homo sapiens). The description is as §1. In kind it is cell-based. The following applies: time 3.0 hrs. The gist of the method:
as §2

Assay [10] addresses T5, Neutral ceramidase (Homo sapiens, UniProt Q9NR71). Briefly: Inhibition of human ASAH2 stably over expressed in human A-375 cell lysate using RBM14C24 fluorogenic substrate measured at 20 uM at pH 7.5 by fluorescence spectrophotometry. In kind it is subcellular.
Assay [11] deals with T5, Neutral ceramidase. Briefly: Inhibition of human ASAH2 transiently over expressed in human HT-29 cell lysate using RBM14C24 fluorogenic substrate measured at pH 7.4 by fluorescence spectrophotometry.
The target in assay [12] is T3, Acid ceramidase (Homo sapiens). Briefly: Inhibition of human ASAH1 stably over expressed in human A-375 cell lysate using RBM14C12 fluorogenic substrate measured at 40 uM at pH 4.5 by fluorescence spectrophotometry. Format: subcellular. The gist of the method:
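Lysate of doxycycline-induced AC-overexpressing A375 cells (25 μg) in 25 mM sodium acetate pH 4.5, with RBM14C12 (10 μM) and a range of compound concentrations, 3 h at 37 °C. NaIO4/glycine-NaOH pH 10.6 development, fluorescence at 355/460 nm. Mean ± SEM from three to four experiments in triplicate.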

For assay [13], the target named is T5, Neutral ceramidase. Briefly: Inhibition of human ASAH2 recombinant enzyme using RBM14C16 fluorogenic substrate measured at 5 uM at pH 7.5 by fluorescence spectrophotometry.
Assay [14] addresses T5, Neutral ceramidase. Nature of the assay: Non-competitive inhibition of recombinant ASAH2 stably over expressed in human A-375 cell lysate using RBM14C24 as substrate. In kind it is subcellular.
In assay [15] the target is T5, Neutral ceramidase. Briefly: Inhibition of human ASAH2 recombinant enzyme using RBM14C16 fluorogenic substrate measured at 20:1 substrate to compound molar ratio at pH 7.5 by fluorescence spectrophotometry.
Assay [16] addresses T5, Neutral ceramidase. Briefly: Inhibition of human ASAH2 transiently over expressed in human HT29 cell lysate using RBM14C24 fluorogenic substrate measured at >40 uM at pH 7.4 by fluorescence spectrophotometry. The following applies: HT-29, dose microM >40.

The results in this text go back to ChEMBL document CHEMBL4813974 (Eur J Med Chem, 2021).

The source made the active and inactive calls. The rule behind the calls is not given here.

T5 sequence (Q9NR71 whole entry): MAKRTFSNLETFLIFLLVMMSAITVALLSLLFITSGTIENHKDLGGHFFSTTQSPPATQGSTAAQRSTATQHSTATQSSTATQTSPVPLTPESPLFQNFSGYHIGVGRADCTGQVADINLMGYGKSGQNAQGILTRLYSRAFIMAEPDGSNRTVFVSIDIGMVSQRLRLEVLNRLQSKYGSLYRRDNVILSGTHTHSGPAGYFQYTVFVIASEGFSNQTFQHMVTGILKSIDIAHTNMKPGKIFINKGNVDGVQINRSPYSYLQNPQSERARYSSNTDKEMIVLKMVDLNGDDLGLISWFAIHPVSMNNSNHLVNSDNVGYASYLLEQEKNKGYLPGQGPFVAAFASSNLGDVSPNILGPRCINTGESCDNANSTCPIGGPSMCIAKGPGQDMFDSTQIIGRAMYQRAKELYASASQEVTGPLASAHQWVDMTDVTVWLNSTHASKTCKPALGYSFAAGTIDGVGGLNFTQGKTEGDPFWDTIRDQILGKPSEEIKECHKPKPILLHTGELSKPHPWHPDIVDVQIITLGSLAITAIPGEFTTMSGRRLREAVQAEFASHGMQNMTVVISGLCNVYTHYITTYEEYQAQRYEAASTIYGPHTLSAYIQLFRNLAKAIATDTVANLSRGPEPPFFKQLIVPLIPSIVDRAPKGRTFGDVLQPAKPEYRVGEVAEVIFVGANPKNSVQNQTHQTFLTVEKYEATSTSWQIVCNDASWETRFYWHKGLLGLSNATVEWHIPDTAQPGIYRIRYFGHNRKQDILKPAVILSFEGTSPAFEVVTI
Neutral ceramidase (Mus musculus), sequence (Q9JHE3 whole entry): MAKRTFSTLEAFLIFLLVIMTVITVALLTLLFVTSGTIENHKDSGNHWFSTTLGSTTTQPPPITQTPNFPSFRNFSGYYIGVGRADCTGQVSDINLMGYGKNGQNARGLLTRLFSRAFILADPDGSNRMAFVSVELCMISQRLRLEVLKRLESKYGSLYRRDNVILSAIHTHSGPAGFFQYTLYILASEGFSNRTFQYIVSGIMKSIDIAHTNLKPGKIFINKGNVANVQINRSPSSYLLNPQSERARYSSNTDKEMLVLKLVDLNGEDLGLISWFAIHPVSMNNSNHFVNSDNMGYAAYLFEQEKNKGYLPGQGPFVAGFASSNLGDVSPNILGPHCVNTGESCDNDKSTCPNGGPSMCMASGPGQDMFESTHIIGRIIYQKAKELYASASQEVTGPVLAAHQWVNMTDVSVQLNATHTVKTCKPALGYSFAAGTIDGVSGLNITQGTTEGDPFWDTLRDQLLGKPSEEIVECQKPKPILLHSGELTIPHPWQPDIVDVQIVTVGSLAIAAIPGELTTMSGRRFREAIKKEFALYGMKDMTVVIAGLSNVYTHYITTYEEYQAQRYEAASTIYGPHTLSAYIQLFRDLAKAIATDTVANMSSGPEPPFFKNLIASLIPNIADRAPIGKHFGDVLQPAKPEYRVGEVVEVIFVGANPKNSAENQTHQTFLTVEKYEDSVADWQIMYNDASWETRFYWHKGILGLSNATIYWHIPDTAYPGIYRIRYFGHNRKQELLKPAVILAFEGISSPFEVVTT

In the case of `CCCCCCCCCCCC/C=C/[C@@H](O)[C@@H](C)NC(=O)c1ccc(OCCCCOCOC)cc1`, the IC50 at Acid ceramidase is > 200 µM. The inhibition entry in assay [1] and in assay [4] was “Active” throughout. For the same compound, the inhibition result in [2], in assay [5], in [6] and in assay [8] was “inactive” in each case. The inhibition entry in [3] is “Dose-Dependent Effect”. The compound further yielded a Ki on Alkaline ceramidase 3 of 34.4 µM. Besides, the fold change (FC) in assay [7] stood at 1.5.
Turning to `CCCCCCCCCCCC/C=C/[C@@H](O)[C@@H](C)NC(=O)CCCCCCC`, the inhibition entry in [1] and in assay [4] was “inactive” each time.
Take `CCCCCCCCCCCC/C=C/[C@@H](O)[C@@H](C)NC(=O)c1ccc(CCCCCCC)cc1`: the inhibition result (in [9]; in assay [1]; at Neutral ceramidase [11]; in assay [4]; in [6]) was “inactive” in each case. For the same compound, the inhibition result (on Neutral ceramidase [10]; in assay [12]; at Neutral ceramidase [13]; at Neutral ceramidase [15]) was “Active” throughout. On Neutral ceramidase [14], the Ki was 0.8 µM.
In the case of `CCCCCCCCCCCC/C=C/[C@@H](O)[C@@H](C)NC(=O)c1ccc(OCCCOCOC)cc1`, the IC50 on Acid ceramidase is > 200 µM. Besides, the inhibition entry in assay [1], in assay [4] and in [12] was “Active” in each case. Also, the inhibition entry (at Neutral ceramidase [10]; in [2]; in assay [5]; in [6]; in assay [8]) was “inactive” each time. In addition, the inhibition result on Neutral ceramidase [11] is “Dose-Dependent Effect”; in assay [3], “Dose-Dependent Effect”; on Neutral ceramidase [16] it was 50%. Besides, the Ki stood at 5.4 µM at Neutral ceramidase [14] and 25.5 µM on Alkaline ceramidase 3. Also, the fold change (FC) in assay [7] was 1.5.

As usually defined, the IC50 is the concentration needed to halve the response being measured. A lower IC50 goes with higher potency. What is called inhibition is the share of the control response that was lost under treatment. What is called Ki is the equilibrium dissociation constant of an inhibitor or competing ligand from its target.
